Data set [1] can be described thus: AUCinfinity in Sprague-Dawley rat at 1 mg/kg, iv measured up to 8 hrs by LC-MS/MS analysis. To be noted: in vivo. The class given is ADME, organism-based. An outline of the steps: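 Sprague-Dawley rats given one intravenous dose or one oral dose of 2 mg/kg. Plasma drug concentrations were followed over time, with samples taken out to 8 hr after dosing. PK parameters (clearance, volume of distribution, half-life, oral bioavailability, Cmax) were calculated from these concentration–time data.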

Data set [2] can be described thus: Inhibition of PCTAIRE2/3 in human HeLa cells lysate at 10 uM pre incubated for 15 mins followed by ADP acyl phosphate probe addition and measured after 10 mins by LC-MS/MS analysis relative to control. To be noted: 25 min, condition cancer.
Data set [3] concerns the target T1, Non-receptor tyrosine-protein kinase TNK1 (Homo sapiens) (UniProt Q13470).
T1 sequence (whole entry): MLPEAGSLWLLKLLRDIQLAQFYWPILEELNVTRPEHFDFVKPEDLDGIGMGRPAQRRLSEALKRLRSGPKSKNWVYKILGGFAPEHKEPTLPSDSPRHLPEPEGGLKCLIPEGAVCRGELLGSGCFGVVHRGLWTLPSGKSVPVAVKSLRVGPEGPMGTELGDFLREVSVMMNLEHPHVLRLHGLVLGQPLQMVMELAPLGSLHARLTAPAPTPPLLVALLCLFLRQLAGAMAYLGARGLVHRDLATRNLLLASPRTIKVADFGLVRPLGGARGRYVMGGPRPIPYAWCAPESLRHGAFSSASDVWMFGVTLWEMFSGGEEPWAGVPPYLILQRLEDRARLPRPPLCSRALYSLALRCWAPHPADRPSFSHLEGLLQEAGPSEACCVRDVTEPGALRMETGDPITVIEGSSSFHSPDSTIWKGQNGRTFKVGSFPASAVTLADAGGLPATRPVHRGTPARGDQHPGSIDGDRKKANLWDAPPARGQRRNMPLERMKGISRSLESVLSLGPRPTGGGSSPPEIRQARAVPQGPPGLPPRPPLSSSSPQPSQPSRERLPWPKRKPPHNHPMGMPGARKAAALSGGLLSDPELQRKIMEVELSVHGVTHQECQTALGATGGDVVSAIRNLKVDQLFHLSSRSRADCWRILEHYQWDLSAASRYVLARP
As to the kind of experiment: Inhibition of TNK1 (unknown origin) assessed as remaining activity at 10 uM by ATP-competition binding assay relative to control.

Data set [4] in a line: Toxicity in C57Bl/6 mouse assessed as effect on locomotor activity at 50 mg/kg, ip for 14 days. To be noted: in vivo, 336 h, time 14 day. The class given is organism-based.
The nature of data set [5]: Inhibition of MAP3K2/MAP3K3 in human HeLa cells lysate pre incubated for 15 mins followed by ADP acyl phosphate probe addition and measured after 10 mins by LC-MS/MS analysis. The class given is subcellular.
The nature of data set [6]: Inhibition of MAP3K5/MAP3K6/MAP3K15 in human HeLa cells lysate pre incubated for 15 mins followed by ATP acyl phosphate probe addition and measured after 10 mins by LC-MS/MS analysis. The class given is subcellular.
The target of data set [7] is T2, Serine/threonine-protein kinase D3 (Homo sapiens) (UniProt O94806).
T2 sequence (whole entry): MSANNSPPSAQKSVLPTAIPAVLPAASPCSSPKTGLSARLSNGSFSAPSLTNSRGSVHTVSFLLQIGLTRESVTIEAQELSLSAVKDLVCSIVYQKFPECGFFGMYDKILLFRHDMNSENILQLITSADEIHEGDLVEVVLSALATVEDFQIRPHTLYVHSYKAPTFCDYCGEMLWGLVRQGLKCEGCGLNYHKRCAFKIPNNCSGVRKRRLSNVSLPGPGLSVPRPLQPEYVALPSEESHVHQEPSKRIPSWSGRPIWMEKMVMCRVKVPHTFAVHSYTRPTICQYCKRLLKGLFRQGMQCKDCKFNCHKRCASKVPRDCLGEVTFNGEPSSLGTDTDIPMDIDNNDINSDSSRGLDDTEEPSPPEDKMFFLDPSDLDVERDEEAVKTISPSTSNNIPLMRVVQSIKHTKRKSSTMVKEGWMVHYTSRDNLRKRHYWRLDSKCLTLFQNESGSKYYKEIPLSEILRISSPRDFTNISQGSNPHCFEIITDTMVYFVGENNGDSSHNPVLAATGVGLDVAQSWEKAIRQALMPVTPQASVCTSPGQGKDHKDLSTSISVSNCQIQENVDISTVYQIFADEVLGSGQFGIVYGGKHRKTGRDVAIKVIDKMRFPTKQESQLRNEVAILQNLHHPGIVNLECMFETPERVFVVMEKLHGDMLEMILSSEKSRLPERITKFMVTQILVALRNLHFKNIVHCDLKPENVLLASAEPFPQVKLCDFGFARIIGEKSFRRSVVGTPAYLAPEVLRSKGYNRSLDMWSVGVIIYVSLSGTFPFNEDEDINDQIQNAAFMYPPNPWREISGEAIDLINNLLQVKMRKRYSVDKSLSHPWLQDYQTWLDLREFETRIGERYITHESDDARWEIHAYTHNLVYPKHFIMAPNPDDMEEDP
As to the kind of experiment: Inhibition of PKD3 in human HeLa cells lysate at 2 uM pre incubated for 15 mins followed by ADP acyl phosphate probe addition and measured after 10 mins by LC-MS/MS analysis relative to control. The class given is subcellular. The note with it: time 25.0 min.

The target of data set [8] is Serine/threonine-protein kinase Nek8 (Homo sapiens) (UniProt Q86SG6). As to the kind of experiment: Inhibition of NEK8 in human HeLa cells lysate at 10 uM pre incubated for 15 mins followed by ADP acyl phosphate probe addition and measured after 10 mins by LC-MS/MS analysis relative to control. It counts as subcellular. The note with it: time 25.0 min.
Chain of Serine/threonine-protein kinase Nek8 (Homo sapiens) (Q86SG6 whole entry): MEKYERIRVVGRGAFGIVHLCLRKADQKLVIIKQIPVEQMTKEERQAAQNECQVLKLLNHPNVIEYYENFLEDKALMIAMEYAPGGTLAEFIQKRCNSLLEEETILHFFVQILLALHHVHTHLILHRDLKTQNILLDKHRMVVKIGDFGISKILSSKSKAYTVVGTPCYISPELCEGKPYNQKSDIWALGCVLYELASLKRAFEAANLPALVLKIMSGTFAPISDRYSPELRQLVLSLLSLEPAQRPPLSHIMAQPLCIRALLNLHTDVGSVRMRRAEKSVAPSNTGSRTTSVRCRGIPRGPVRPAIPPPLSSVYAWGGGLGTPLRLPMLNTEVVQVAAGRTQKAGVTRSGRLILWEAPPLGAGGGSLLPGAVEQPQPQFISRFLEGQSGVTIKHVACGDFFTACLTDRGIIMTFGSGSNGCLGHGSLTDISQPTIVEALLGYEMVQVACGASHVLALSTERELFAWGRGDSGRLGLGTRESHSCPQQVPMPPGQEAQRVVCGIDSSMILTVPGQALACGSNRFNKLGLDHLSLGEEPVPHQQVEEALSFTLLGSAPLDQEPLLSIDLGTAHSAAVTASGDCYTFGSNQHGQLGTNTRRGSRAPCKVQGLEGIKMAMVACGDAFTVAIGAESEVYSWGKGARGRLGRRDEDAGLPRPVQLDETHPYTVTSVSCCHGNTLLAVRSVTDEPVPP
For data set [9], the target named is Mitogen-activated protein kinase; ERK1/ERK2 (Homo sapiens) (UniProt P27361+P28482). As to the kind of experiment: Inhibition of ERK1/2 in human HeLa cells assessed as reduction in EGF-induced ERK1/2 phosphorylation level at T202/Y204 residue at 1 to 5 uM pre incubated for 1 hr followed by EGF stimulation and measured after 17 mins by Western blot analysis. It counts as cell-based. The note with it: dose 1-5 µM, time 77.0 min. Background: In western blotting, separated proteins are transferred to a membrane and probed.
Chain of Mitogen-activated protein kinase; ERK1/ERK2 (Homo sapiens) (P27361 whole entry, looked up): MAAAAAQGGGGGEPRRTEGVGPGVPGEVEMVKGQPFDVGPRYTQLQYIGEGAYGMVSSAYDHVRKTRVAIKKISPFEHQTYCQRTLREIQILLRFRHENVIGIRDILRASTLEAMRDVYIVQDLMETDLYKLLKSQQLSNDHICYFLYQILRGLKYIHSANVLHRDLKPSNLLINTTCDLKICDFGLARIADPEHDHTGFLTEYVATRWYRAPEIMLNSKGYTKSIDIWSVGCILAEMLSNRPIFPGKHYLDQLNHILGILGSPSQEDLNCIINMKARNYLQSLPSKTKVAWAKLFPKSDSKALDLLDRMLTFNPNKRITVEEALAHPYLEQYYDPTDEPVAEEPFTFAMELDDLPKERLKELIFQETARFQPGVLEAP
Chain of Mitogen-activated protein kinase; ERK1/ERK2 (Homo sapiens) (P28482 whole entry, looked up): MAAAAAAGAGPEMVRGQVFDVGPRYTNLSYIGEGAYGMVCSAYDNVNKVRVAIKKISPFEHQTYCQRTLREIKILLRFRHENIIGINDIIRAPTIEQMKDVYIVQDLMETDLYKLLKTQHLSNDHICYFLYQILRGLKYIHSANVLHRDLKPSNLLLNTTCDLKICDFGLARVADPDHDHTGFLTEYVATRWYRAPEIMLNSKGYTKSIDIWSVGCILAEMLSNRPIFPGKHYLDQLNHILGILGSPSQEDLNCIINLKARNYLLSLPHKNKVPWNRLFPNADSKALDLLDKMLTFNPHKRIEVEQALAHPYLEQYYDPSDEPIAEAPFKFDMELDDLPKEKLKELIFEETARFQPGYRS

Data set [10] has as its target Ribosomal protein S6 kinase alpha-3 (Homo sapiens, UniProt P51812). The data set is described as follows: Inhibition of RSK2 domain 2 in human HeLa cells lysate at 50 uM pre incubated for 15 mins followed by ADP acyl phosphate probe addition and measured after 10 mins by LC-MS/MS analysis relative to control. To be noted: time 25.0 min. It counts as subcellular.

1 compound from ChEMBL document CHEMBL5661979, “Pharmacological inhibition of BMK1 suppresses tumor growth through promyelocytic leukemia protein” (Cancer Cell, 2010) can be followed below.

Active and inactive are the calls of the source. The calls are words filed in the database; no cut-off is given here.

Chain of Ribosomal protein S6 kinase alpha-3 (P51812 whole entry, the tested form may be a part): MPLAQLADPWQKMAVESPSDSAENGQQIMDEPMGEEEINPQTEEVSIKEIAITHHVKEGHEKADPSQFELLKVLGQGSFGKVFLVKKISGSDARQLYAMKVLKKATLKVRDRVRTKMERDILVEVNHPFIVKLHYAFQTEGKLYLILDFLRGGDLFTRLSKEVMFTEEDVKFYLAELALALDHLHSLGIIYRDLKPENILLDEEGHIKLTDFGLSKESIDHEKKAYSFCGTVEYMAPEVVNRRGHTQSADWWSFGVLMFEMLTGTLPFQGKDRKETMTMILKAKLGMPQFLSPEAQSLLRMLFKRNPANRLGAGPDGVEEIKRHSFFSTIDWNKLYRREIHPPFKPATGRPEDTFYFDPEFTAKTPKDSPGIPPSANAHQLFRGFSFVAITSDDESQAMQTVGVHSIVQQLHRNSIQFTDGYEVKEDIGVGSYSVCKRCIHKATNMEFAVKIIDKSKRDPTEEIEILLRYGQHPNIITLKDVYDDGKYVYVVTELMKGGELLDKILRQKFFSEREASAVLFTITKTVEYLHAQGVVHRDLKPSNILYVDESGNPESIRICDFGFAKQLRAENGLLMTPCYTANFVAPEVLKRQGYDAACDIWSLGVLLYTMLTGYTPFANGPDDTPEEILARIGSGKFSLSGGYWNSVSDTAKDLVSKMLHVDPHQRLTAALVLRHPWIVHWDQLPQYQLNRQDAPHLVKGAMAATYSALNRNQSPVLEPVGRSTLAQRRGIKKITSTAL

On to `CCOc1cc(N2CCC(O)CC2)ccc1Nc1ncc2c(n1)N(C)c1ccccc1C(=O)N2C`, for which, in data set [1], the AUC(0-inf) (usually total exposure, with the tail of the curve extrapolated) was 1.39 µM·h. Besides, in data set [2], the inhibition (usually the relative decrease from the control value, in per cent) at 10 µM was -4.4%. Also, the Activity in data set [3] is 7.8%; in data set [4], “Non-Toxic”. Also, the concentration for half-maximal inhibition (IC50) in data set [5] and in data set [6] was > 50 µM throughout. Moreover, the inhibition in data set [7] is 5.5%; in [8] it was -0.8%; in data set [10], 49%. Further, the inhibition entry in [9] was “inactive”.
